The record followed here is ChEMBL document CHEMBL3102710, “Design, synthesis, and evaluation of fimbrolide-nitric oxide donor hybrids as antimicrobial agents” (J Med Chem, 2013).

The source made the active and inactive calls. Unless noted, the calls are words filed in the database; no cut-off is given here.

Data set [1] in a line: Inhibition of quorum sensing system in Pseudomonas aeruginosa PAO1 MH602 harboring lasB promoter fused with GFP-ASV assessed as reduction in GFP-ASV reporter protein expression at 88 uM measured every 30 mins relative to control. Summed up:
(§1)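 P. aeruginosa PAO1 carrying a PlasB::gfp(ASV) fusion plasmid, which makes its own AHL signals, incubated with compounds at 88.8, 29.6, 9.9, 3.3 or 1.0 μM. GFP fluorescence (RFU) read every half hour. Percent QS inhibition is the percent RFU difference between sample and untreated control, taken at the time point when control fluorescence peaks.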

The nature of data set [2]: Inhibition of quorum sensing system in Pseudomonas aeruginosa PAO1 MH602 harboring lasB promoter fused with GFP-ASV assessed as reduction in GFP-ASV reporter protein expression measured every 30 mins. Summed up:
as §1

In data set [3] the test system is Pseudomonas aeruginosa. The data set is described as follows: Antibacterial activity against Pseudomonas aeruginosa PAO1 assessed as inhibition of biofilm formation at 150 uM after 6 hrs by crystal violet staining assay relative to control. Format: functional. Particulars: for inhibition at 150 µM: PAO1, 6 h.
Data set [4] in a line: Inhibition of quorum sensing system in Pseudomonas aeruginosa PAO1 MH602 harboring lasB promoter fused with GFP-ASV assessed as reduction in GFP-ASV reporter protein expression at 3.2 uM measured every 30 mins relative to control. Summed up: as §1
Data set [5] in a line: Induction of nitric oxide release in PBS buffer supplemented with L-cysteine, xanthine, xanthine oxidase assessed as nitrite release at 250 to 500 uM after 24 hrs by Griess assay. Format: physicochemical. The essentials: (§2)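 Total NO release was quantified as nitrite with Griess reagent, which detects nitrite at ≥1 μM. Because of that limit, compounds were added at 250 μM and 500 μM.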
A general note: The Griess reaction detects nitrite, a stable product of nitric oxide.

Data set [6] is described as follows: Inhibition of quorum sensing system in Pseudomonas aeruginosa PAO1 MH602 harboring lasB promoter fused with GFP-ASV assessed as reduction in GFP-ASV reporter protein expression at 9.8 uM measured every 30 mins relative to control. Summed up: as §1
For data set [7], the system named is Pseudomonas aeruginosa. Put plainly: Antibacterial activity against Pseudomonas aeruginosa PAO1 MH602 harboring lasB promoter fused with GFP-ASV assessed as growth inhibition at 88 uM measured every 30 mins by GFP-ASV reporter gene assay. Format: organism-based. Particulars: for Activity: pseudomonas aeruginosa, in vivo, 0.5 h, 88 µM. Summed up: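 Cell growth of the PAO1 PlasB::gfp(ASV) reporter strain tracked as OD600 every half hour during compound incubation, alongside GFP readings. Growth is compared against the untreated control.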
A general note: In a reporter assay the amount or activity of a reporter protein is the signal.

The nature of data set [8]: Inhibition of quorum sensing system in Pseudomonas aeruginosa PAO1 MH602 harboring lasB promoter fused with GFP-ASV assessed as reduction in GFP-ASV reporter protein expression at 266 uM measured every 30 mins relative to control.
A short description of data set [9]: Inhibition of quorum sensing system in Pseudomonas aeruginosa PAO1 MH602 harboring lasB promoter fused with GFP-ASV assessed as reduction in GFP-ASV reporter protein expression at 29 uM measured every 30 mins relative to control. Summed up: as §1
Data set [10] is described as follows: Induction of nitric oxide release in PBS buffer supplemented with L-cysteine, xanthine, xanthine oxidase assessed as nitrite release at 500 uM after 1 hr by Griess assay. Format: physicochemical. Summed up:
as §2

Data set [11] relates to Pseudomonas aeruginosa. The data set is described as follows: Induction of nitric oxide-dependent nirS gene expression in Pseudomonas aeruginosa at 500 uM incubated for 2 hrs under dark condition by GFP reporter gene assay relative to untreated control. In kind it is functional.
Data set [12] deals with Pseudomonas aeruginosa. Put plainly: Antibacterial activity against Pseudomonas aeruginosa assessed as growth inhibition at 500 uM after 2 hrs by GFP reporter gene assay. In kind it is organism-based. Particulars: in vivo.
Data set [13] can be described thus: Induction of nitric oxide release in PBS buffer supplemented with L-cysteine, xanthine, xanthine oxidase assessed as nitrite release at 250 to 500 uM after 1 hr by Griess assay. Format: physicochemical. Summed up: as §2
The subject of data set [14] is Pseudomonas aeruginosa. The data set is described as follows: Antibacterial activity against Pseudomonas aeruginosa MH602 harboring lasB promoter fused with GFP-ASV assessed as growth inhibition at 266 uM measured every 30 mins by GFP-ASV reporter gene assay. Format: organism-based. To be noted: MH602, 0.5 h, read-out: GI.
The test system of data set [15] is Pseudomonas aeruginosa. Put plainly: Antibacterial activity against Pseudomonas aeruginosa PAO1 assessed as growth inhibition at 150 uM after 6 hrs. In kind it is organism-based. To be noted: in vivo.

Consider `CCCC(OC(=O)CO/N=[N+](\[O-])N1CCN(C(=O)OCC)CC1)C1=CC(=C(Br)Br)OC1=O` (stereo unspecified), for which the inhibition in data set [1] was 41.5%; in [2], “Dose-dependent effect”; in data set [6], 4%; in [8], 65.9%; in [9], 22.8%. Besides, the inhibition entry (in the data set with Pseudomonas aeruginosa [3]; in data set [4]) was “inactive” in each case. In addition, the Activity entry in data set [5] is reported as “Not Active”; in the data set on Pseudomonas aeruginosa [7], “Non-toxic”.

For the compound `CCCCCCCCCCCC(O[N+](=O)[O-])C1=CC(=C(Br)Br)OC1=O` (stereo unspecified), the inhibition in data set [1] is 29%; in [2] it was “Dose-dependent effect”; in data set [8] it was 67.3%. In the data set with Pseudomonas aeruginosa [3], the inhibition at 150 µM is 73%. Besides, the Activity is 17.9 µM in data set [10], “Non-toxic” in the data set on Pseudomonas aeruginosa [12] and “Non-toxic” in the data set with Pseudomonas aeruginosa [7]. For the same compound, the inhibition entry in [4], in data set [6] and in [9] was “inactive” in each case. Besides, in the data set on Pseudomonas aeruginosa [11], the result was inactive.

In the case of `CCCC(SC(=O)CCCO[N+](=O)[O-])C1=CC(=C(Br)Br)OC1=O` (stereo unspecified), the inhibition in [1] was 13.8%; in [2], “Dose-dependent effect”; in data set [8] it was 54.2%. The figures for the Activity entry (in [13]; with Pseudomonas aeruginosa [12]; in the data set with Pseudomonas aeruginosa [7]) were “Active”, “Non-toxic” and “Non-toxic”, respectively. The inhibition entry in [4], in [6] and in [9] was “inactive” throughout. For the same compound, in the data set on Pseudomonas aeruginosa [11], the outcome was inactive.

With `CCCC(SC(=O)CCO[N+](=O)[O-])C1=CC(=C(Br)Br)OC1=O` (stereo unspecified), the inhibition was 51.5% in [1], “Dose-dependent effect” in data set [2], 72.3% in data set [8] and 33.6% in [9]. Further, the Activity in data set [13] was 1 µM; in the data set with Pseudomonas aeruginosa [12], “Non-toxic”; in the data set on Pseudomonas aeruginosa [7] it was “Non-toxic”. Besides, the inhibition entry in [4] and in data set [6] was “inactive” throughout. In addition, the “fold change (FC)” value in the data set on Pseudomonas aeruginosa [11] was determined as 2.

Take `CCCC(O[N+](=O)[O-])C1=CC(=C(Br)Br)OC1=O` (stereo unspecified): the inhibition in data set [1] is 71.4%; in data set [2] it was “Dose-dependent effect”; in data set [6], 22.4%; in data set [8] it was 91.1%; in data set [9], 39.9%. Further, the inhibition at 266 µM in the data set on Pseudomonas aeruginosa [14] was more than 15%. The inhibition at 150 µM with Pseudomonas aeruginosa [3] was 70%. Moreover, the Activity is 1 µM in data set [13], “Non-toxic” with Pseudomonas aeruginosa [15], “Non-toxic” in the data set with Pseudomonas aeruginosa [12] and “Non-toxic” in the data set with Pseudomonas aeruginosa [7]. The inhibition result in data set [4] is “inactive”. Besides, the result in the data set on Pseudomonas aeruginosa [11] was inactive.

`CCCCCC(O[N+](=O)[O-])C1=CC(=C(Br)Br)OC1=O` (stereo unspecified): the inhibition is 56.4% in data set [1], “Dose-dependent effect” in data set [2], 73.1% in [8] and 32.5% in data set [9]. Further, the inhibition at 150 µM with Pseudomonas aeruginosa [3] came to 70%. Also, the Activity is 1 µM in data set [13], “Non-toxic” with Pseudomonas aeruginosa [15], “Non-toxic” with Pseudomonas aeruginosa [12] and “Non-toxic” in the data set with Pseudomonas aeruginosa [7]. Moreover, the inhibition entry in [4] and in [6] was “inactive” each time. For the same compound, the result in the data set on Pseudomonas aeruginosa [11] was inactive.

With `CCCC(OC(=O)CCCO[N+](=O)[O-])C1=CC(=C(Br)Br)OC1=O` (stereo unspecified), the inhibition is 28.6% in data set [1]; “Dose-dependent effect” in data set [2]; 8% in data set [6]; 55.8% in data set [8]; 12.3% in data set [9]. Besides, the Activity in data set [13] was 1 µM; with Pseudomonas aeruginosa [12], “Non-toxic”; in the data set with Pseudomonas aeruginosa [7], “Non-toxic”. Also, the inhibition entry in [4] is “inactive”. Moreover, in the data set on Pseudomonas aeruginosa [11], the outcome was inactive.

`CCCCCCCC(O[N+](=O)[O-])C1=CC(=C(Br)Br)OC1=O` (stereo unspecified): the inhibition in data set [1] is 19.2%; in data set [2] it was “Dose-dependent effect”; in data set [8] it was 58.2%. Moreover, the Activity entry is recorded as “Active” in [13], “Non-toxic” in the data set on Pseudomonas aeruginosa [12] and “Non-toxic” with Pseudomonas aeruginosa [7]. Besides, the inhibition result in [4], in data set [6] and in [9] was “inactive” throughout. Besides, the outcome in the data set with Pseudomonas aeruginosa [11] was inactive.

Consider `CC(O[N+](=O)[O-])C1=CC(=C(Br)Br)OC1=O` (stereo unspecified), for which the inhibition in [1] was 70.4%; in data set [2], “Dose-dependent effect”; in data set [8] it was 94.3%; in data set [9], 29%. Further, the inhibition at 266 µM with Pseudomonas aeruginosa [14] was more than 15%. Moreover, the inhibition entry with Pseudomonas aeruginosa [3] was “Active”. In addition, the inhibition entry in [4] and in data set [6] was “inactive” in each case. The outcome in the data set on Pseudomonas aeruginosa [11] was inactive. Further, the Activity entry in the data set with Pseudomonas aeruginosa [12] is reported as “Toxic”. Further, the inhibition at 88 µM with Pseudomonas aeruginosa [7] (Pseudomonas aeruginosa, PAO1 MH602, 0.5 h, read-out: GI) was more than 15%.

Consider `CCCC(OC(=O)CO[N+](=O)[O-])C1=CC(=C(Br)Br)OC1=O` (stereo unspecified), for which the inhibition in data set [1] was 72.9%; in [2], “Dose-dependent effect”; in data set [6] it was 23.2%; in data set [8], 88%; in data set [9], 49.6%. For the same compound, in the data set on Pseudomonas aeruginosa [3], the inhibition at 150 µM is 61%. For the same compound, the Activity in data set [10] is 29 µM; in the data set on Pseudomonas aeruginosa [12] it was “Non-toxic”; in the data set on Pseudomonas aeruginosa [7], “Non-toxic”. For the same compound, the inhibition result in data set [4] is “inactive”. In addition, the “fold change (FC)” value in the data set on Pseudomonas aeruginosa [11] was found to be 2.5.

On to `CCCCCCCCCCCC(OC(=O)CC(=O)N1CCN(/[N+]([O-])=N/OC)CC1)C1=CC(=C(Br)Br)OC1=O` (stereo unspecified), for which the inhibition entry (in data set [1]; in the data set on Pseudomonas aeruginosa [3]; in data set [4]; in data set [6]; in data set [9]) was “inactive” throughout. Moreover, the inhibition entry in data set [2] is “Dose-dependent effect”; in data set [8], 40.9%. Moreover, the figures for the Activity entry (in [5]; in the data set on Pseudomonas aeruginosa [7]) were “Not Active” and “Non-toxic”, respectively.
